{"source": "ChEMBL document CHEMBL1156678", "about": "“A new class of analgesic agents toward prostacyclin receptor inhibition: synthesis, biological studies and QSAR analysis of 1-hydroxyl-2-substituted phenyl-4,4,5,5-tetramethylimidazolines” (Eur J Med Chem, 2008)", "key": {"Mus musculus [1]": {"tested_on": "Mus musculus", "assay": "Analgesic activity in ICR mouse assessed as pain threshold variation at 0.013 mmol/kg, ip after 150 mins by tail flick test relative to control", "type": "functional", "how_it_was_run": "(§1)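 Male ICR mice (25 ± 2 g), kept on a 12/12 h light/dark cycle at 21 ± 2 °C for one day before use. Each received a single i.p. injection in 0.2 ml saline + 0.01 ml DMSO + 0.02 ml Tween-80. Vehicle-only mice served as controls. Basal tail-flick threshold was measured four times (BPT). Thresholds were then read every 30 min for 150 min. PTV = (post-dose threshold − BPT)/BPT. n = 10, x ± SD.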"}, "Mus musculus [2]": {"tested_on": "Mus musculus", "assay": "Analgesic activity in ICR mouse assessed as pain threshold variation at 0.0013 mmol/kg, ip after 30 mins by tail flick test relative to control", "type": "functional", "how_it_was_run": "as §1"}, "Mus musculus [3]": {"tested_on": "Mus musculus", "assay": "Analgesic activity in ICR mouse assessed as pain threshold variation at 0.0013 mmol/kg, ip after 60 mins by tail flick test relative to control", "type": "functional", "how_it_was_run": "as §1"}, "Mus musculus [4]": {"tested_on": "Mus musculus", "assay": "Analgesic activity in ICR mouse assessed as pain threshold variation at 0.0013 mmol/kg, ip after 90 mins by tail flick test relative to control", "type": "functional", "how_it_was_run": "as §1"}, "Mus musculus [5]": {"tested_on": "Mus musculus", "assay": "Analgesic activity in ICR mouse assessed as pain threshold variation at 0.0013 mmol/kg, ip after 120 mins by tail flick test relative to control", "type": "functional", "how_it_was_run": "as §1"}, "Mus musculus [6]": {"tested_on": "Mus musculus", "assay": "Analgesic activity in ICR mouse assessed as pain threshold variation at 0.0013 mmol/kg, ip after 150 mins by tail flick test relative to control", "type": "functional", "how_it_was_run": "as §1"}, "Mus musculus [7]": {"tested_on": "Mus musculus", "assay": "Thrombotic toxicity in ICR mouse assessed as tail bleeding time at 1.3 mmol/kg, ip after 60 mins", "type": "organism-based", "details": "in vivo, 1 h", "how_it_was_run": "(§2)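 Male ICR mice (25 ± 2 g) were kept one day on a 12/12 h light/dark cycle at 21 ± 2 °C. Each received a single i.p. dose of 1.30 mmol/kg in saline/DMSO/Tween-80 (0.2/0.01/0.02 ml), or the solvent only. The restrained mouse had 1 mm cut from the tail before dosing and at 5, 15, 30 and 60 min. Bleeding time (s) is reported as mean ± SD.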"}, "[8]": {"assay": "Cardiovascular toxicity in rat aorta assessed as inhibition of noradrenaline-induced vasoconstriction at 5 mM relative to control", "type": "tissue-based", "details": "isolated rat aorta", "how_it_was_run": "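Rat aortic strips were contracted with noradrenaline, washed, stabilized for 30 min, and contracted again. At peak contraction, compound was added (final 5 × 10^-3 M) or vehicle alone. The relaxant response was recorded as percentage inhibition of the contraction.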"}, "Mus musculus [9]": {"tested_on": "Mus musculus", "assay": "Analgesic activity in ICR mouse assessed as pain threshold variation at 0.013 mmol/kg, ip after 30 mins by tail flick test relative to control", "type": "functional", "how_it_was_run": "as §1"}, "Mus musculus [10]": {"tested_on": "Mus musculus", "assay": "Analgesic activity in ICR mouse assessed as pain threshold variation at 0.013 mmol/kg, ip after 60 mins by tail flick test relative to control", "type": "functional", "how_it_was_run": "as §1"}, "Mus musculus [11]": {"tested_on": "Mus musculus", "assay": "Analgesic activity in ICR mouse assessed as pain threshold variation at 0.013 mmol/kg, ip after 90 mins by tail flick test relative to control", "type": "functional", "how_it_was_run": "as §1"}, "Mus musculus [12]": {"tested_on": "Mus musculus", "assay": "Analgesic activity in ICR mouse assessed as pain threshold variation at 0.013 mmol/kg, ip after 120 mins by tail flick test relative to control", "type": "functional", "how_it_was_run": "as §1"}, "Mus musculus [13]": {"tested_on": "Mus musculus", "assay": "Analgesic activity in ICR mouse assessed as pain threshold variation at 0.13 mmol/kg, ip after 30 mins by tail flick test relative to control", "type": "functional", "how_it_was_run": "as §1"}, "Mus musculus [14]": {"tested_on": "Mus musculus", "assay": "Analgesic activity in ICR mouse assessed as pain threshold variation at 0.13 mmol/kg, ip after 60 mins by tail flick test relative to control", "type": "functional", "how_it_was_run": "as §1"}, "Mus musculus [15]": {"tested_on": "Mus musculus", "assay": "Analgesic activity in ICR mouse assessed as pain threshold variation at 0.13 mmol/kg, ip after 90 mins by tail flick test relative to control", "type": "functional", "how_it_was_run": "as §1"}, "Mus musculus [16]": {"tested_on": "Mus musculus", "assay": "Analgesic activity in ICR mouse assessed as pain threshold variation at 0.13 mmol/kg, ip after 120 mins by tail flick test", "type": "functional", "how_it_was_run": "as §1"}, "Mus musculus [17]": {"tested_on": "Mus musculus", "assay": "Analgesic activity in ICR mouse assessed as pain threshold variation at 0.13 mmol/kg, ip after 150 mins by tail flick test", "type": "functional", "how_it_was_run": "as §1"}, "Mus musculus [18]": {"tested_on": "Mus musculus", "assay": "Thrombotic toxicity in ICR mouse assessed as tail bleeding time at 1.3 mmol/kg, ip after 5 mins", "type": "organism-based", "details": "in vivo", "how_it_was_run": "as §2"}, "Mus musculus [19]": {"tested_on": "Mus musculus", "assay": "Thrombotic toxicity in ICR mouse assessed as tail bleeding time at 1.3 mmol/kg, ip after 15 mins", "type": "organism-based", "details": "in vivo, 0.25 h", "how_it_was_run": "as §2"}, "Mus musculus [20]": {"tested_on": "Mus musculus", "assay": "Thrombotic toxicity in ICR mouse assessed as tail bleeding time at 1.3 mmol/kg, ip after 30 mins", "type": "organism-based", "details": "in vivo, 0.5 h", "how_it_was_run": "as §2"}}}
{"smiles": "CC1(C)N=C(c2ccc(Cl)cc2)N(O)C1(C)C", "values": [{"measurement": "Activity", "setting": "Mus musculus [1]", "result": 62.76, "unit": "%"}, {"measurement": "Activity", "setting": "Mus musculus [2]", "result": 24.97, "unit": "%"}, {"measurement": "Activity", "setting": "Mus musculus [3]", "result": 30.02, "unit": "%"}, {"measurement": "Activity", "setting": "Mus musculus [4]", "result": 32.13, "unit": "%"}, {"measurement": "Activity", "setting": "Mus musculus [5]", "result": 31.55, "unit": "%"}, {"measurement": "Activity", "setting": "Mus musculus [6]", "result": 42.74, "unit": "%"}, {"measurement": "Activity", "setting": "Mus musculus [7]", "result": 119, "unit": "s"}, {"measurement": "inhibition at 5000 µM", "setting": "[8]", "result": 23.8, "unit": "%"}, {"measurement": "Activity", "setting": "Mus musculus [9]", "result": 39.87, "unit": "%"}, {"measurement": "Activity", "setting": "Mus musculus [10]", "result": 47.25, "unit": "%"}, {"measurement": "Activity", "setting": "Mus musculus [11]", "result": 50.88, "unit": "%"}, {"measurement": "Activity", "setting": "Mus musculus [12]", "result": 50, "unit": "%"}, {"measurement": "Activity", "setting": "Mus musculus [13]", "result": 63.85, "unit": "%"}, {"measurement": "Activity", "setting": "Mus musculus [14]", "result": 70.21, "unit": "%"}, {"measurement": "Activity", "setting": "Mus musculus [15]", "result": 75.61, "unit": "%"}, {"measurement": "Activity", "setting": "Mus musculus [16]", "result": 74.74, "unit": "%"}, {"measurement": "Activity", "setting": "Mus musculus [17]", "result": 88.42, "unit": "%"}, {"measurement": "Activity", "setting": "Mus musculus [18]", "result": 117, "unit": "s"}, {"measurement": "Activity", "setting": "Mus musculus [19]", "result": 119, "unit": "s"}, {"measurement": "Activity", "setting": "Mus musculus [20]", "result": 117, "unit": "s"}]}
